One may read the inhibition as the relative decrease from the control value, in per cent.

Active and inactive are the calls of the source.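 How the source made its calls, unless noted: active means compounds giving at least 50% inhibition in the cell-based MKP-3 phosphatase rescue imaging test; inactive means the rest.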

The results in this text go back to PubChem BioAssay.

A short description of assay [1]: inhibitors of TNFa-induced NFkB p65 translocation, primary screen, imaging, HUVEC, MLSMR starter and 10KST1 sets (AID 438;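 active means inhibition above 20% together with a positive visual image hit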;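 further: compound added about 3h40 before a 20 min TNFalpha stimulation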;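 on inhibition: signal is the nuclear over cytoplasmic p65 intensity ratio per well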). As to conditions: HUVEC TNFa-induced p65 nuclear translocation; cell count: measured here: nuclei count (cytotoxicity indicator), at 2.08 µM; inhibition: at 2 µM, stronger effect = higher value, 0% TNFa-plus-vehicle, 100% no-TNFa wells.
Assay [2] in a line: endothelial E-selectin expression blockers – imaging, HUVEC, immunofluorescence, MLSMR starter and 10KST1 sets, primary screen (AID 487;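 active means visually confirmed hit in the image check and inhibition above 20%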;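 on inhibition: signal is fraction of cell area covered by stained E-selectin grains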;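 on nuclei count: 100% = median nuclei count of all wells on the same plate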). The following applies: HUVEC TNFalpha-induced E-selectin immunofluorescence imaging, at 2 µM; inhibition: stronger effect = higher value; nuclei count: measured here: cell number, toxicity.
Assay [3] in a line: Primary imaging screen for DUSP6 inhibitors that restore phospho-Erk in transfected HeLa cells, chemical complementation (AID 609).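 On inhibition: phospho-Erk level distribution per well compared with pooled transfected vehicle control wells.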 The following applies: HeLa MKP-3 transfected, phospho-Erk imaging KS statistic, at 10 µM, cells stimulated with TPA for 15 min.
In assay [4] the target is Dual specificity protein phosphatase 6 (Homo sapiens) (UniProt Q16828). Described as above. The following applies: HeLa MKP-3 transfected, phospho-Erk imaging KS statistic; at 10 µM; stronger effect = higher value; cells stimulated with TPA for 15 min.
Assay [5] deals with Voltage-gated potassium channel subunit beta-2 (Rattus norvegicus) (UniProt P62483). Put plainly: inhibitors of rat Kvbeta2 reductase activity – biochemical, NADPH fluorescence, primary screen (AID 622;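 active means fluorescence slope higher than the sample average by over 3 SD, cut at about -0.22 in these data, passing the limit was not always enough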;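 further: slope of raw intensity against log time taken from 70 to 1610 s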). The following applies: recombinant KvBeta, 4-cyanobenzaldehyde reduction, at 10 µM, stronger effect = higher value.
The target is the same in assay [6]. Put plainly: enhancers of rat Kvbeta2 NADPH turnover – biochemical, NADPH fluorescence, primary screen (AID 623;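 active means NADPH fluorescence slope more negative than the mean of all samples by about 3 SD, 99.7% confidence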;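 further: fluorescence intensity change per second fitted from 20 to 320 s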). As to conditions: Recombinant KvBeta, NADPH fluorescence decrease slope, 10 min; at 10 µM; stronger effect = lower value.
For assay [7], the target named is Alpha-2C adrenergic receptor (Homo sapiens) (UniProt P18825). Description: compounds altering alpha2C-coupled GIRK flux – cell-based, HEK293 alpha2C/GIRK1/2, thallium flux, primary screen (AID 624;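 active means fluorescence slope after compound addition differing from the mean of all screened samples at 99.7% confidence, in either direction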;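 further: slope of fluorescence ratio to pre-addition baseline per second over 15 to 24 s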). As to conditions: thallium flux BTC fluorescence, at 10 µM, actives lie on both sides.
Assay [8] is described as follows: inhibitors of larval lipid processing in zebrafish, primary screen, whole organism, PED6 fluorescence, gall bladder and intestine (AID 686;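 active means a full or partial loss of lipid-probe fluorescence in the fish gall bladder, intestine or both, judged by eye; inactive means no fluorescence loss, or compound toxic to the fish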;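 further: larvae 5 to 7 days old with five fish per well; signal comes from phospholipase A2 cleavage of quenched PED6 carried via bile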). The following applies: Zebrafish larvae PED6 lipid processing, fluorescence scoring; screened at 20 µM (by protocol). An outline of the steps: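 Incubation: overnight exposure of larvae to compound plus PED6 / Test system: live zebrafish larvae aged 5-7 days, whole organism / Amount: 5 larvae per well / Read-out basis: visual per-well fluorescence inhibition score / Signal: visual fluorescence microscopy scoring of gall bladder, gut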

Assay [9] is described as follows: loss of swimming-algae plug formation – whole organism, Chlamydomonas reinhardtii, WT vs cilia-less mutant, absorbance, 96-well, primary screen (AID 463189;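 active means inhibition at or above 50% relative to wild type and mutant plate controls; inactive means inhibition below 50%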;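 further: 0% = wild type cc124 cells in DMSO and 100% = ciliumless bld1 mutant cells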). The following applies: Chlamydomonas reinhardtii gravitaxis, OD600 absorbance, 2 days; at 10 µM; stronger effect = higher value.
Setting [10] is: measured here: cell density z-score.
[11] abbreviates: measured here: nuclear c-Myc green intensity z-score.
The mark [12] stands for this setting: measured here: nuclear pErk red intensity z-score, stronger effect = higher value.

Voltage-gated potassium channel subunit beta-2 (Rattus norvegicus), sequence (P62483 whole entry, looked up): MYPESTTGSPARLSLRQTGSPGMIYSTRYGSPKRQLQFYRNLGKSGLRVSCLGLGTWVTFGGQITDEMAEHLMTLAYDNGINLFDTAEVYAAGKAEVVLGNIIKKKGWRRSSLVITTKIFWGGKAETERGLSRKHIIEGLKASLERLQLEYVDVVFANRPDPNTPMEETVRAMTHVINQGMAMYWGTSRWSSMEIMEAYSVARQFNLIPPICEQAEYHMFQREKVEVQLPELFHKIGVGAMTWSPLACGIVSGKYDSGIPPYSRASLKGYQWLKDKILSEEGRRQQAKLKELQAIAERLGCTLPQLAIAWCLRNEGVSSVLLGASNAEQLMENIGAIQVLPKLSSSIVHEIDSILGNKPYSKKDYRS
Dual specificity protein phosphatase 6 (Homo sapiens), sequence (Q16828 whole entry, looked up): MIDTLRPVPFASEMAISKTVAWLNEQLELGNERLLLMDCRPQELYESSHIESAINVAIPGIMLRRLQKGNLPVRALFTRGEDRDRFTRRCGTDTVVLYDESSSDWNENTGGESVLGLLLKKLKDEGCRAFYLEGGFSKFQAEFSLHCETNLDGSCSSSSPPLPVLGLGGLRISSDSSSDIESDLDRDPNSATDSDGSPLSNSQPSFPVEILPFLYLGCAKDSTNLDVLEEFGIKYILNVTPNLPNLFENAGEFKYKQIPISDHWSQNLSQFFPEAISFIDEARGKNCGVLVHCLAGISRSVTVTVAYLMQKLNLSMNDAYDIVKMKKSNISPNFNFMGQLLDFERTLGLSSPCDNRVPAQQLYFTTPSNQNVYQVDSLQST
Alpha-2C adrenergic receptor (Homo sapiens), sequence (P18825 whole entry, looked up): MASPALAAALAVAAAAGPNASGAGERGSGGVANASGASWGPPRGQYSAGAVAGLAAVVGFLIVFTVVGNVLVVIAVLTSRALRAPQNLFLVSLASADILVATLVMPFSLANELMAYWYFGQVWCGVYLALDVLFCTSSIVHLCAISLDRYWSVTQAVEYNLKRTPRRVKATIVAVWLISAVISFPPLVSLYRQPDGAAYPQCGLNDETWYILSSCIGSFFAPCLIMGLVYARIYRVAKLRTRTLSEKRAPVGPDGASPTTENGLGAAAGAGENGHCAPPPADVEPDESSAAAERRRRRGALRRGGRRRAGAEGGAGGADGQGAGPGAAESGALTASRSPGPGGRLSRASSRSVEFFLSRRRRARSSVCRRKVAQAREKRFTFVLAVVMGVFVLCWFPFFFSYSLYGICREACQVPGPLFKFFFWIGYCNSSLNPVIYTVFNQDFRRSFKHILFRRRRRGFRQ

For the compound `CCN(CC)CCNC(=O)c1ccccc1N`, the cell count in [1] amounted to 521. The inhibition in assay [1] is -17.4% (inactive); in assay [2], -314% (inactive); in assay [4] it was -8.95% (inactive); in [9], -5.26% (inactive). The nuclei count in assay [2] came to 187%. For the same compound, the z-score in [3] (setting [10]) stood at 0.845; in [3] (setting [11]), 0.248; in assay [3] (setting [12]) it was 0.636. For the same compound, the fluorescence slope in [5] is -0.463 (inactive). In addition, the NADPH fluorescence slope in [6] was -0.000132 (inactive). Besides, the slope in assay [7] is 0.00488 (inactive). The call in [8] was inactive.
Turning to `CC1(C)Cc2c(sc3nc4n(c(=O)c23)CCC4)CO1`, the cell count in assay [1] was determined as 700. The inhibition in assay [1] is -9.4% (inactive); in assay [2], 43.7% (inactive); in assay [4], 2.71% (inactive); in assay [9] it was -8.7% (inactive). This compound also had a nuclei count in assay [2] of 159%. The z-score in assay [3] (setting [10]) is -1.3; in assay [3] (setting [11]), 1.46; in [3] (setting [12]), 1.2. In [5], the fluorescence slope was -0.377 (inactive). Also, the NADPH fluorescence slope in [6] was -6e-05 (inactive). In addition, the slope in [7] was 0.00549 (inactive). Besides, the compound was classed as inactive in assay [8].
For the compound `Cc1ccc2c(c1)[C@@H]1CN(C)CC[C@@H]1N2S(=O)(=O)c1ccc(F)cc1`, in assay [1], the cell count was 507. For the same compound, the inhibition is -8.3% (inactive) in assay [1], -69% (inactive) in assay [2], -8.27% (inactive) in assay [4] and 10.5% (inactive) in assay [9]. This compound also showed a nuclei count in [2] of 199%. Further, the z-score was -0.629 in assay [3] (setting [10]), -0.478 in [3] (setting [11]) and -0.18 in [3] (setting [12]). Also, in [5], the fluorescence slope is -0.324 (inactive). Further, the NADPH fluorescence slope in assay [6] is -2.1e-06 (inactive). For the same compound, in assay [7], the slope was 0.00411 (inactive). In addition, the result in assay [8] was inactive.
Take `COc1ccc(S(=O)(=O)N2CCC(N3CCCCC3)CC2)cc1`: in assay [1], the cell count was 454. For the same compound, the inhibition is -22.7% (inactive) in assay [1], -217% (inactive) in [2], 29.3% (inactive) in [4] and 68% (active) in assay [9]. Also, in assay [2], the nuclei count was 148%. Moreover, the z-score is 0.445 in [3] (setting [10]), -1.43 in assay [3] (setting [11]) and -2.35 in assay [3] (setting [12]). Also, the fluorescence slope in assay [5] is -0.314 (inactive). For the same compound, the NADPH fluorescence slope in [6] is -2e-05 (inactive). The slope in assay [7] is 0.00443 (inactive). Also, the result in [8] was inactive.
Turning to `CCc1cc2c(=O)c(-c3cscn3)coc2c(CN(C)C)c1O`, in assay [1], the cell count is 517. For the same compound, the inhibition is -8.2% (inactive) in assay [1], -53.3% (inactive) in assay [2], 1.9e-07% (inactive) in [4] and 15.7% (inactive) in assay [9]. In addition, the nuclei count in assay [2] worked out at 86.5%. The z-score in assay [3] (setting [10]) is 0.222; in [3] (setting [11]) it was -0.434; in assay [3] (setting [12]), 0.878. The fluorescence slope in assay [5] is -0.0873 (inactive). For the same compound, in [6], the NADPH fluorescence slope was -2.5e-06 (inactive). For the same compound, the slope in assay [7] is 0.00409 (inactive). The result in assay [8] was inactive.
Regarding `N#CCCN(CCC#N)c1nnc(-c2ccccc2)s1`, in [1], the cell count amounted to 391. For the same compound, the inhibition in [1] is -3.1% (inactive); in assay [2], -60.9% (inactive); in assay [4] it was 17% (inactive); in [9], 27.2% (inactive). Besides, the nuclei count in [2] came out at 159%. Further, the results for the z-score in [3] (setting [10]), in assay [3] (setting [11]) and in [3] (setting [12]) were 1.49, 1.59 and -1.79, respectively. Besides, the fluorescence slope in assay [5] was -0.384 (inactive). In addition, the NADPH fluorescence slope in assay [6] is -3.6e-05 (inactive). The slope in assay [7] is 0.00496 (inactive). Besides, in [8], the outcome is “inactive; toxic”.
Take `Cn1c(SCC(=O)NCc2ccccc2)nc2ccccc21`: in assay [1], the cell count came to 325. Besides, the inhibition in [1] was 1.6% (inactive); in assay [2] it was -60.9% (inactive); in assay [4], 3.66% (inactive); in assay [9] it was 26.1% (inactive). Moreover, in assay [2], the nuclei count worked out at 79.7%. For the same compound, the z-score is 0.441 in assay [3] (setting [10]), 2.21 in assay [3] (setting [11]) and -0.441 in assay [3] (setting [12]). In addition, in assay [5], the fluorescence slope is -0.364 (inactive). In assay [6], the NADPH fluorescence slope was -2.1e-05 (inactive). The slope in assay [7] was 0.00569 (inactive). The outcome in [8] is “inactive; toxic”.
Regarding `CCOC(=O)CCc1c(C)c(C#N)c2[nH]c3ccccc3n2c1=O`, in assay [1], the cell count was 536. The inhibition in assay [1] is -1.4% (inactive); in assay [2], -8.6% (inactive); in assay [4] it was 15.9% (inactive); in [9], 18.4% (inactive). Besides, in [2], the nuclei count came to 82.5%. In addition, the z-score in [3] (setting [10]) was -0.186; in [3] (setting [11]), -0.0675; in assay [3] (setting [12]), -0.0374. Further, the fluorescence slope in assay [5] was -0.617 (inactive). The NADPH fluorescence slope in [6] is -3.7e-05 (inactive). For the same compound, the slope in assay [7] is 0.00416 (inactive). Besides, in [8], the outcome was “active; weak signal in gallbladder and intestine”.
For the compound `Clc1ccc2[nH]c3c(NCCN4CCOCC4)ncnc3c2c1`, the cell count in assay [1] turned out to be 504. Moreover, the inhibition in assay [1] was -25% (inactive); in assay [2], -70% (inactive); in [4] it was -2.47% (inactive); in assay [9], 2.54% (inactive). Further, in assay [2], the nuclei count stood at 154%. Besides, the z-score was -1.3 in assay [3] (setting [10]), 0.291 in [3] (setting [11]) and 1.3 in assay [3] (setting [12]). In assay [5], the fluorescence slope was -0.503 (inactive). The NADPH fluorescence slope in assay [6] was -3.9e-05 (inactive). For the same compound, the slope in [7] was 0.00429 (inactive). Besides, the call in assay [8] was inactive.
As to `Cc1c(OCc2ccccc2)c(=O)ccn1Cc1ccccc1`, the cell count in assay [1] turned out to be 560. In addition, the inhibition in assay [1] is -7.9% (inactive); in [2], -27.8% (inactive); in [4] it was -2.91% (inactive); in assay [9], -5.81% (inactive). For the same compound, the nuclei count in assay [2] was 226%. Further, the z-score in assay [3] (setting [10]) is 0.907; in [3] (setting [11]) it was -0.745; in [3] (setting [12]), -0.326. In [5], the fluorescence slope was -0.379 (inactive). Besides, the NADPH fluorescence slope in [6] is -2.4e-05 (inactive). Besides, in assay [7], the slope is 0.00471 (inactive). For the same compound, in [8], the result was inactive.
On to `COC(=O)CSC1=C(C#N)C(=O)NC2(CCCCC2)S1`, for which the cell count in assay [1] worked out at 573. For the same compound, the inhibition in assay [1] is -10.7% (inactive); in assay [2], -35.3% (inactive); in assay [4], -11.5% (inactive); in assay [9] it was -6.72% (inactive). The nuclei count in assay [2] amounted to 154%. The z-score is -0.563 in assay [3] (setting [10]), 0.765 in assay [3] (setting [11]) and 0.767 in [3] (setting [12]). The fluorescence slope in assay [5] is -0.493 (inactive). For the same compound, in [6], the NADPH fluorescence slope was -4.7e-05 (inactive). The slope in assay [7] was 0.00592 (inactive). Besides, the compound was called inactive in assay [8].
